Reference: ChEMBL document CHEMBL3525945, “Metabolic switching of BILR 355 in the presence of ritonavir. II. Uncovering novel contributions by gut bacteria and aldehyde oxidase” (Drug Metab Dispos, 2012)

Columns and labels:
Cytochrome P450 2C9 = Cytochrome P450 2C9 (Homo sapiens, UniProt P11712); assay: Activity at recombinant CYP2C9 (unknown origin) expressed in baculovirus-infected insect cells assessed as enzyme-mediated drug depletion at 1 to 10 uM by LC-MS/MS analysis in presence of NADPH; format: ADME
Sequence of Cytochrome P450 2C9 (P11712 whole entry): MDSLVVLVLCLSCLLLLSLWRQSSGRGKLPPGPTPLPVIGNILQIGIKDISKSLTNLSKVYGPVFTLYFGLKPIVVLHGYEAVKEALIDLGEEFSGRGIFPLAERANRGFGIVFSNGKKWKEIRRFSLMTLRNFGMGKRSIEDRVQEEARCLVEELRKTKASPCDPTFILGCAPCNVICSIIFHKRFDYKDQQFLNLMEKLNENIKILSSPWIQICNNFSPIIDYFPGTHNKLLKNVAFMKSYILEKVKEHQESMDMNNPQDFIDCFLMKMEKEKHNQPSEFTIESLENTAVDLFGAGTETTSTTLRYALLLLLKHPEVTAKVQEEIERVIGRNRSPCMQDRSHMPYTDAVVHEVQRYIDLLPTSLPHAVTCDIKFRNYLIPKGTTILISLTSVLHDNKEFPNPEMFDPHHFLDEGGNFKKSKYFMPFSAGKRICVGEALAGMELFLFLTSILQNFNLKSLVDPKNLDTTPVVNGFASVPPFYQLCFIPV
Outline: (§1)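 BILR 402 (1 or 10 μM) with baculovirus/insect-cell recombinant CYPs, levels scaled to average liver content (1A2 2, 2A6 1, 2B6 0.1, 2C9 1.5, 2C19 1.5, 2D6 0.3, 3A4 5 pmol/mL). Buffer 0.1 M potassium phosphate, 5 mM MgCl2, pH 7.4; 2.5 mM NADPH; 37 °C. Non-transfected insect microsomes served as controls. Aliquots taken 0.5–30 min and acetonitrile-quenched; depletion measured by LC-MS/MS with isotope-labelled internal standard.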

Cytochrome P450 3A4 [1] = target: T1, Cytochrome P450 3A4 (Homo sapiens, UniProt P08684); assay: Activity at recombinant CYP3A4 (unknown origin) expressed in baculovirus-infected insect cells assessed as enzyme-mediated drug depletion at 1 to 10 uM by LC-MS/MS analysis in presence of NADPH; format: ADME; settings: TDE = time-dependent effect; outline: as §1
T1 sequence (P08684 whole entry): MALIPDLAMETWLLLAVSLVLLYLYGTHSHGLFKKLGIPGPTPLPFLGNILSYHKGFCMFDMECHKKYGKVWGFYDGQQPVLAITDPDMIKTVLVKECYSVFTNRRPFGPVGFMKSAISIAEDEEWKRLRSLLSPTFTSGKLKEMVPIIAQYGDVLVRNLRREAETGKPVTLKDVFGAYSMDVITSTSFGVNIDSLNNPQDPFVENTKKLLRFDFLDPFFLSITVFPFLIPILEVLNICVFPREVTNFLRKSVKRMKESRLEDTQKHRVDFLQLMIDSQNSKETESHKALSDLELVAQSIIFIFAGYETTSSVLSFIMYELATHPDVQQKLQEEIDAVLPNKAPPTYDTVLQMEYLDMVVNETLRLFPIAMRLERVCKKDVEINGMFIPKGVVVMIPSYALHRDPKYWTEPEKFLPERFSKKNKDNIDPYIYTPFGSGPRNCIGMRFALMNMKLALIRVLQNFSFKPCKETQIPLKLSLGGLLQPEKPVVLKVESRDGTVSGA

Cytochrome P450 3A4 [2] = target: T1, Cytochrome P450 3A4; assay: Activity at recombinant CYP3A4 (unknown origin) expressed in baculovirus-infected insect cells assessed as enzyme-mediated drug depletion by measuring compound level at 1 uM after 4 mins by LC-MS/MS analysis in presence of NADPH; format: ADME
Outline: (§2)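 rCYP3A4 (5 pmol/mL) incubated with BILR 402 at 1 or 10 μM in 0.1 M potassium phosphate/5 mM MgCl2, pH 7.4, with NADPH at 37 °C. Remaining BILR 402 and BILR 355 formed were read at 4 min by LC-MS/MS against a labelled internal standard.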

Liver cytosol [3] = assay: Drug metabolism in human liver cytosol assessed as BILR355 formation at 10 uM by LC-MS/MS analysis; format: ADME, tissue-based
Outline: (§3)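 BILR 402 (10 μM final) was incubated with human liver S9 or cytosol (1 mg/mL protein) in 0.05 M potassium phosphate pH 7.4 at 37 °C. Runs were done with or without 2.5 mM NADPH. Samples at 10, 20, 30 and 60 min were quenched in nevirapine/acetonitrile, filtered and analysed by LC-MS/MS; duplicate.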

Cytochrome P450 3A4 [4] = target: T1, Cytochrome P450 3A4; assay: Activity at recombinant CYP3A4 (unknown origin) expressed in baculovirus-infected insect cells assessed as enzyme-mediated drug depletion by measuring compound level at 10 uM after 4 mins by LC-MS/MS analysis in presence of NADPH; format: ADME; outline: as §2
[5] = Drug metabolism in human liver S9 fraction assessed as BILR355 formation at 10 uM by LC-MS/MS analysis in presence of NADPH; format: ADME, subcellular; settings: s9, 10 µM; outline: as §3
Aldehyde oxidase = target: T2, Aldehyde oxidase (Homo sapiens, UniProt Q06278); assay: Activity at human recombinant AO expressed in Escherichia coli cells assessed as enzyme-mediated BILR516 metabolite formation at 5 uM by LC-MS/MS analysis; format: ADME
T2 sequence (Q06278 whole entry): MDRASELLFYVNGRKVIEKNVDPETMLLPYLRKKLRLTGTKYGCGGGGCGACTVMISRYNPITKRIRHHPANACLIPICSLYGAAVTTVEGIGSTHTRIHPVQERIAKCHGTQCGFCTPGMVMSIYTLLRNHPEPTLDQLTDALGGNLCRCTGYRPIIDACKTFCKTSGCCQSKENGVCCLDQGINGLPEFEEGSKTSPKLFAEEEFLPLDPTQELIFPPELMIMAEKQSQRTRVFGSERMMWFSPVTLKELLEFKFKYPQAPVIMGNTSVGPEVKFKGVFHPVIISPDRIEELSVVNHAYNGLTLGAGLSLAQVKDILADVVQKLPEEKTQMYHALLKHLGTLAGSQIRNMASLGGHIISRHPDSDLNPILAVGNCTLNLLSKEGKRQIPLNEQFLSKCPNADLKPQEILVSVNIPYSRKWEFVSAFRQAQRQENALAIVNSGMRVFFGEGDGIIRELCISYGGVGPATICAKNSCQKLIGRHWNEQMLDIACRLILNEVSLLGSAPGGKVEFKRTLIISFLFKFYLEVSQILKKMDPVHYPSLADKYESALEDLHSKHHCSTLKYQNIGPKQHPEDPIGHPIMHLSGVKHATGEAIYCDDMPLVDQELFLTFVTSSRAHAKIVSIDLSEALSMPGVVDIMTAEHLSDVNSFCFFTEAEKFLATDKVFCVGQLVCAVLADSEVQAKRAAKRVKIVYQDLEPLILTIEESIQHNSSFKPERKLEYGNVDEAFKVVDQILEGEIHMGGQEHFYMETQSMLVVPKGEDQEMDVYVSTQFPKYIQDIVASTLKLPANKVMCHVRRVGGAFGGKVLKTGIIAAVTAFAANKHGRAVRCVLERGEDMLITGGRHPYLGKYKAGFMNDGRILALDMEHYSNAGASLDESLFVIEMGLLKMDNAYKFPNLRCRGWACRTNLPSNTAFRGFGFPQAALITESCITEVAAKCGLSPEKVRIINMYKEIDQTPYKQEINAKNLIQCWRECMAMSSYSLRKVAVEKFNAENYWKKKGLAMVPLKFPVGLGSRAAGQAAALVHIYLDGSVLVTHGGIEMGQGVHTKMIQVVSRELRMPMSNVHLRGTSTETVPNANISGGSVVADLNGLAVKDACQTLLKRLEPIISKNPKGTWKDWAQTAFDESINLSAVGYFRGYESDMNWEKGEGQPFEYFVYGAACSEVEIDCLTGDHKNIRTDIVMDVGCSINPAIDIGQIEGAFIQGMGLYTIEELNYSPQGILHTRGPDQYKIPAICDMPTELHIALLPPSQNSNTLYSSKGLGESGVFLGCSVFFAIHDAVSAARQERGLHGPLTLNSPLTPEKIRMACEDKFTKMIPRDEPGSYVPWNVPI
Outline: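 BILR 402 (5 μM final) incubated with cytosolic extract of E. coli expressing human AO, or control E. coli cytosol lacking AO, 0.1 mg/mL protein, 0.05 M potassium phosphate pH 7.4, 37 °C.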

Liver cytosol [6] = assay: Drug metabolism in human liver cytosol assessed as BILR516-18O and BILR516-16O metabolite formation at 5 uM after 60 mins by 18O incorporation based LC-MS/MS analysis; format: ADME, tissue-based; settings: 1 h
Outline: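 BILR 402 (5 μM final) was incubated with human liver cytosol in 0.05 M potassium phosphate buffer made with 100% H2^16O or H2^16O/H2^18O 82:18 (v/v), at 37 °C without NADPH. […] The M+2 isotope contribution was subtracted before calculating peak-area ratios; n=2.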

Cytochrome P450 2D6 = Cytochrome P450 2D6 (Homo sapiens, UniProt P10635); assay: Activity at recombinant CYP2D6 (unknown origin) expressed in baculovirus-infected insect cells assessed as enzyme-mediated drug depletion at 1 to 10 uM by LC-MS/MS analysis in presence of NADPH; format: ADME; outline: as §1
Sequence of Cytochrome P450 2D6 (P10635 whole entry): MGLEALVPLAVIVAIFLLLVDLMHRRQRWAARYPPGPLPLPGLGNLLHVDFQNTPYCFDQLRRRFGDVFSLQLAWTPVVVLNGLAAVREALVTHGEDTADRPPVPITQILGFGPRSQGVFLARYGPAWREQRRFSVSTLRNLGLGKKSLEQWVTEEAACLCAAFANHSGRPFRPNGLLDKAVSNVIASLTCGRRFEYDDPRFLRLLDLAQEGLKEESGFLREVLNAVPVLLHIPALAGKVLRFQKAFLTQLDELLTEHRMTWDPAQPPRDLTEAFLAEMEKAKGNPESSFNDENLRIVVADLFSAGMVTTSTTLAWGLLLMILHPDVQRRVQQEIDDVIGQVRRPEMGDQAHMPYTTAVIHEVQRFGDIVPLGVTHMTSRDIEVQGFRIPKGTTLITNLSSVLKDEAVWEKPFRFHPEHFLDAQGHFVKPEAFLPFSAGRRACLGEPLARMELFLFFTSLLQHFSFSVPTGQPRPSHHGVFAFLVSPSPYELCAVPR

**Q.** For `CCN1c2ncc(CCOc3ccnc4ccccc34)cc2C(=O)N(C)c2cccnc21`, which Drug metabolism (Cytochrome P450 2C9) is on record?
**A.** The Drug metabolism was “metabolite_not_detected”.

**Q.** And the Drug metabolism (Cytochrome P450 3A4 [1])?
**A.** The Drug metabolism was “tde”.

**Q.** And the Drug metabolism (Cytochrome P450 3A4 [2])?
**A.** Its Drug metabolism is 0.25 µM.

**Q.** And the Drug metabolism (Liver cytosol [3])?
**A.** Its Drug metabolism is “metabolite_not_detected”.

**Q.** And the Drug metabolism (Cytochrome P450 3A4 [4])?
**A.** The Drug metabolism was 5 µM.

**Q.** And the Drug metabolism [5]?
**A.** Its Drug metabolism is “metabolite_detected”.

**Q.** And the Drug metabolism (Aldehyde oxidase)?
**A.** The Drug metabolism was “metabolite_detected”.

**Q.** And the Drug metabolism (Liver cytosol [6])?
**A.** Its Drug metabolism is “metabolite_detected”.

**Q.** What about the Drug metabolism (Cytochrome P450 2D6) of the same compound?
**A.** The Drug metabolism was “metabolite_not_detected”.
